# In ChEMBL document CHEMBL1137561 (J Med Chem, 2007):
# Tests used:
# [1] = test system: Human immunodeficiency virus 1; experiment: Antiviral activity against HIV1 NL43 in MT4 cells assessed as inhibition of viral induced cytopathic effect after 5 days by MTT method; conditions: Human immunodeficiency virus 1, NL43, MT4, 120 h
# [2] = Cytotoxicity against MT4 cells after 4 days by MTT method; assay type: cell-based; conditions: human
# Outline: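 Mock-infected (noninfected) MT-4 cells, run in parallel with the antiviral test. Viable cells read by the MTT tetrazolium colorimetric method. […] Means ± SD from at least two experiments. The top concentration was limited where compounds precipitated in the culture medium.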
# [3] = Selectivity index, ratio of CC50 for MT4 cells to EC50 for HIV1 NL43 infected MT4 cells; assay type: functional
# [4] = Resistance index, Ratio of EC50 for drug-resistant HIV1 with RT IRLL98 mutation in MT4 cells to EC50 for HIV1 NL43 in MT4 cells
# [5] = Resistance index, Ratio of EC50 for drug-resistant HIV1 with RT Y181C mutation in MT4 cells to EC50 for HIV1 NL43 in MT4 cells
# [6] = test system: Human immunodeficiency virus 1; experiment: Antiviral activity against HIV1 with reverse transcriptase Y188L mutation in MT4 cells assessed as inhibition of viral induced cytopathic effect by MTT method; assay type: functional, organism-based; conditions: Human immunodeficiency virus 1, MT4
# Outline: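 MT-4 cells infected with the HIV-1 NNRTI-resistant mutant strain. Viable cells scored at day 5 post-infection by the MTT tetrazolium colorimetric method. Values are means ± SD from at least two experiments.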
# [7] = test system: Human immunodeficiency virus 1; experiment: Antiviral activity against HIV1 with reverse transcriptase K103N mutation in MT4 cells assessed as inhibition of viral induced cytopathic effect by MTT method; assay type: functional, organism-based; conditions: Human immunodeficiency virus 1, MT4
# Outline: (§1)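 MT-4 cells infected with the HIV-1 NNRTI-resistant mutant strain. Viable cells scored at day 5 post-infection by the MTT tetrazolium colorimetric method. […] Values are means ± SD from at least two experiments.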
# [8] = test system: Human immunodeficiency virus 1; experiment: Antiviral activity against HIV1 with reverse transcriptase Y181C mutation in MT4 cells assessed as inhibition of viral induced cytopathic effect by MTT method; assay type: functional, organism-based; conditions: Human immunodeficiency virus 1, MT4
# Outline: as §1
# [9] = test system: Human immunodeficiency virus 1; experiment: Antiviral activity against HIV1 with reverse transcriptase IRLL98 mutation in MT4 cells assessed as inhibition of viral induced cytopathic effect by MTT method; assay type: functional, organism-based; conditions: Human immunodeficiency virus 1, MT4
SMILES,EC50 [1] [nM],CC50 at 96 h [2] [nM],Ratio CC50/EC50 [3],Ratio EC50 [4],Ratio EC50 [5],EC50 [6] [nM],EC50 [7] [nM],EC50 [8] [nM],EC50 [9] [nM]
Cc1c(C(C)c2ccccc2F)nc(N(C)C)[nH]c1=O (stereo not given),6,44000,7333,,,,,,
CCCN(C)c1nc(Cc2c(F)cccc2F)cc(=O)[nH]1,9,85000,9444,,,,,,
CCCN(CCC)c1nc(Cc2c(F)cccc2F)cc(=O)[nH]1,1780,> 78000,>44,,,,,,
Cc1c(Cc2c(F)cccc2F)nc(N(C)c2ccccc2)[nH]c1=O,86,> 73000,>849,,,,,,
CCN(CC)c1nc(Cc2c(F)cccc2F)c(C)c(=O)[nH]1,30,> 81000,>2700,,,,,,
CCN(C)c1nc(Cc2c(F)cccc2F)cc(=O)[nH]1,13,> 89000,>6846,154,38,> 10000,> 10000,500,2000
CC(C)N(C)c1nc(Cc2c(F)cccc2F)cc(=O)[nH]1,8,85000,10625,22,4,> 10000,> 10000,30,180
Cc1c(Cc2c(F)cccc2F)nc(N2CCCC2)[nH]c1=O,32,> 82000,>2562,,161,> 10000,> 10000,5150,> 10000
"O=C1Nc2ccc(Cl)cc2C(C#CC2CC2)(C(F)(F)F)O1 (single isomer, unassigned) [EFAVIRENZ]",,> 300,,,,230,90,6,80
Cc1c(Cc2c(F)cccc2F)nc(N2CCC3(CC2)OCCO3)[nH]c1=O,650,> 66000,>101,,,,,,
O=c1cc(Cc2c(F)cccc2F)nc(N2CCCC2)[nH]1,93,> 86000,>925,,,> 10000,> 10000,> 10000,> 10000
Cc1c(C(C)c2c(Cl)cccc2Cl)nc(N(C)C)[nH]c1=O (stereo not given),30,35000,1167,,,,,,
Cc1c(C(C)c2c(F)cccc2F)nc(N2CCCCCC2)[nH]c1=O (stereo not given),9,> 72000,>8000,,,,,,
CC1CCN(c2nc(Cc3c(F)cccc3F)cc(=O)[nH]2)CC1,35,> 78000,>2229,131,37,> 10000,> 10000,1290,4600
Cc1c(Cc2c(F)cccc2F)nc(N2CCCC(C)C2)[nH]c1=O (stereo not given),18,> 75000,>4167,117,32,> 10000,> 10000,570,2100
O=c1cc(Cc2c(F)cccc2F)nc(-n2cccc2)[nH]1,17300,> 87000,>5,,,,,,
O=c1cc(Cc2c(F)cccc2N2CCCC2)nc(N2CCCC2)[nH]1,710,> 73000,>103,,,,,,
O=c1cc(Cc2c(F)cccc2F)nc(N2CCC3(CC2)OCCO3)[nH]1,2220,> 69000,>31,,,,,,
CCN(CC)c1nc(Cc2c(F)cccc2F)cc(=O)[nH]1,133,> 85000,>639,,,,,,
CCCN(CCC)c1nc(Cc2c(F)cccc2F)c(C)c(=O)[nH]1,2090,> 74000,>35,,,,,,
